In general, IC50 refers to the concentration at which inhibition is half-maximal.

The source made the active and inactive calls. No cut-off for these calls is given here.

For one experiment, the system named is L02. Put plainly: Cytotoxicity against human L02 cells assessed as reduction in cell viability after 72 hrs by MTT assay. As to conditions: L02, 72 h. The experiment is classed as cell-based. Summed up:
(§1)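 MTT assay over 72 h, compounds at 64, 16, 4, 1, 0.25, 0.0625 and 0.015625 μM. MTT solution (5 mg/mL) and DMSO added afterwards, 10 min at room temperature, absorbance read at 490 nm. IC50 calculated as the mean ± SD of three independent experiments.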

Experiment [1] in a line: Induction of H2S generation in PBS containing Na2S and MB+ cocktail in presence of TCEP/L-cysteine measured at 15 to 20 mins after 20 mins compound incubation by methylene blue dye based UV-Vis spectrophotometric method. The format is functional. Summed up:
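Na2S standards (5–150 μM) in sodium phosphate buffer reacted 20 min at room temperature with methylene blue cocktail (FeCl3/HCl, N,N-dimethyl-1,4-phenylenediamine/HCl, Zn(OAc)2) to build a 670 nm calibration curve. Compounds from 40 mM THF stock added to phosphate buffer with 1 mM TCEP or L-cysteine. Aliquots taken into the cocktail at set times, incubated 20 min, read at 670 nm. Mean of three experiments.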

The subject of another experiment is A549. Put plainly: Antiproliferative activity against human A549 cells assessed as reduction in cell viability after 72 hrs by MTT assay. The experiment is classed as functional, cell-based. The following applies: A549, 72 h. The essentials:
as §1

Another experiment has as its system SGC-7901. Put plainly: Antiproliferative activity against human SGC7901 cells assessed as reduction in cell viability after 72 hrs by MTT assay. The experiment is classed as functional, cell-based. The following applies: SGC-7901, 72 h. Summed up: as §1
(Tetrazolium assays rely on reduction of a dye to a coloured formazan, in cell work by metabolically active cells.)

For another experiment, the system named is K562. Put plainly: Antiproliferative activity against human K562 cells assessed as reduction in cell viability after 72 hrs by MTT assay. The format is functional, cell-based. As to conditions: K562, 72 h. Summed up:
as §1

The next experiment deals with PBMC. Put plainly: Cytotoxicity against human PBMC assessed as reduction in cell viability after 72 hrs by MTT assay. The experiment is classed as cell-based. Summed up:
as §1

For the next experiment, the system named is Bel-7402. In words: Antiproliferative activity against human Bel7402 cells assessed as reduction in cell viability after 72 hrs by MTT assay. The format is functional, cell-based. The following applies: Bel-7402, 72 h. The essentials:
as §1

Regarding `C=C1C(=O)[C@]23[C@H](OC(=O)c4ccccc4C(=O)Oc4ccc(-c5cc(=S)ss5)cc4)[C@H]1CC[C@H]2[C@@]12CO[C@]3(O)[C@@H](O)[C@@H]1C(C)(C)CC[C@@H]2OC(C)=O`, the IC50 is more than 50 µM in the experiment on L02; 16.7 µM in the experiment with A549; 12.4 µM in the experiment with SGC-7901; 11.4 µM with K562; 39.5 µM in the experiment on PBMC; 7.68 µM in the experiment on Bel-7402. In experiment [1], the result was Active.

`C=C1C(=O)[C@]23[C@H](O)[C@H]1CC[C@H]2[C@@]12CO[C@]3(O)[C@@H](O)[C@@H]1C(C)(C)CC[C@@H]2O` [ORIDONIN]: the IC50 in the experiment with L02 was 18.7 µM; in the experiment on A549, 17.8 µM; with SGC-7901, 7.87 µM; in the experiment with PBMC, more than 50 µM; in the experiment with Bel-7402 it was 8.31 µM.

Turning to `O=c1[nH]cc(F)c(=O)[nH]1` [FLUOROURACIL], the IC50 in the experiment on L02 is more than 50 µM; with SGC-7901 it was 6.38 µM; with K562, 4.02 µM; in the experiment on PBMC, more than 50 µM; in the experiment on Bel-7402 it was 17.6 µM.

Regarding `Oc1ccc(-c2cc(=S)ss2)cc1`, the IC50 in the experiment with L02, in the experiment on A549, with SGC-7901, with K562, with PBMC and with Bel-7402 was more than 50 µM each time.

Take `C=C1C(=O)[C@]23[C@H](OC(=O)c4ccccc4C(=O)Oc4ccc(-c5cc(=S)ss5)cc4)[C@H]1CC[C@H]2[C@@]12CO[C@]3(O)[C@@H](O)[C@@H]1C(C)(C)CCC2=O`: the IC50 is 42.6 µM with L02; 7.69 µM in the experiment with A549; 14.9 µM in the experiment with SGC-7901; 4.8 µM with K562; more than 50 µM in the experiment with PBMC; 5.34 µM in the experiment with Bel-7402. Besides, in experiment [1], the result was Active.

As for `C=C1C(=O)[C@]23[C@H](O)[C@H]1CC[C@H]2[C@@]12CO[C@]3(O)[C@@H](O)[C@@H]1C(C)(C)CCC2=O`, the IC50 with L02 is 23.4 µM; in the experiment with A549, 9.86 µM; in the experiment on SGC-7901, 16.5 µM; in the experiment with K562, 4.02 µM; in the experiment on PBMC, more than 50 µM; with Bel-7402, 3.88 µM.

As for `C=C1C(=O)[C@@]23C(=O)OC[C@]4(C(=O)CCC(C)(C)[C@H]4C=O)[C@@H]2CC[C@@H]1[C@H]3OC(=O)CCCCC1CCSS1` (stereo partly drawn), the IC50 in the experiment with L02 is 19.9 µM; with A549 it was 7.92 µM; in the experiment on SGC-7901, 6.43 µM; with K562 it was 2.59 µM; in the experiment with PBMC it was more than 50 µM; in the experiment on Bel-7402, 2.56 µM. Besides, the result in experiment [1] was Active.

As to `C=C1C(=O)[C@@]23C(=O)OC[C@]4([C@@H](OC(C)=O)CCC(C)(C)[C@H]4C=O)[C@@H]2CC[C@@H]1[C@H]3O`, the IC50 with L02 was more than 50 µM; with A549 it was 27.4 µM; in the experiment with SGC-7901, 49.8 µM; with K562, 8.96 µM; in the experiment with PBMC it was more than 50 µM; in the experiment with Bel-7402, more than 50 µM.

Regarding `C=C1C(=O)[C@@]23C(=O)OC[C@]4([C@@H](OC(C)=O)CCC(C)(C)[C@H]4C=O)[C@@H]2CC[C@@H]1[C@H]3OC(=O)CCCCC1CCSS1` (stereo partly drawn), the IC50 in the experiment on L02 is 36.5 µM; with A549, 19.9 µM; in the experiment on SGC-7901, 10 µM; with K562 it was 6.75 µM; in the experiment with PBMC, more than 50 µM; in the experiment with Bel-7402, 4.58 µM. Also, the outcome in experiment [1] was Active.

For `C=C1C(=O)[C@]23[C@H](OC(=O)CCCC(=O)Oc4ccc(-c5cc(=S)ss5)cc4)[C@H]1CC[C@H]2[C@@]12CO[C@]3(O)[C@@H](O)[C@@H]1C(C)(C)CC[C@@H]2OC(C)=O`, the IC50 in the experiment on L02 is 14.7 µM; in the experiment on A549, 9.76 µM; with SGC-7901, 5.36 µM; in the experiment on K562, 2.02 µM; in the experiment with PBMC, more than 50 µM; in the experiment on Bel-7402, 1.94 µM.

Regarding `C=C1C(=O)[C@@]23C(=O)OC[C@]4(C(=O)CCC(C)(C)[C@H]4C=O)[C@@H]2CC[C@@H]1[C@H]3OC(=O)CCC(=O)Oc1ccc(-c2cc(=S)ss2)cc1`, the IC50 with L02 turned out to be 18.2 µM; in the experiment on A549, 5.54 µM; in the experiment with SGC-7901, 4.24 µM; with K562 it was 1.82 µM; with PBMC, 16.6 µM; in the experiment with Bel-7402 it was 1.38 µM. Moreover, the outcome in experiment [1] was Active.

`O=C(O)CCCCC1CCSS1` (stereo not drawn) [LIPOIC ACID, ALPHA]: the IC50 in the experiment on L02, with A549, with SGC-7901, in the experiment on K562, with PBMC and in the experiment with Bel-7402 was more than 50 µM in each case.

In the case of `C=C1C(=O)[C@]23[C@H](O)[C@H]1CC[C@H]2[C@@]12CO[C@@]3(O)[C@@H](O)[C@@H]1C(C)(C)CC[C@@H]2OC(C)=O`, the half-inhibitory concentration (IC50) was 22.4 µM in the experiment with L02; 13.5 µM with A549; 6.45 µM in the experiment with SGC-7901; 4.92 µM with K562; more than 50 µM in the experiment on PBMC; 3.59 µM with Bel-7402.

As for `C=C1C(=O)[C@]23[C@H](OC(=O)CCC(=O)Oc4ccc(-c5cc(=S)ss5)cc4)[C@H]1CC[C@H]2[C@@]12CO[C@]3(O)[C@@H](O)[C@@H]1C(C)(C)CC[C@@H]2OC(C)=O`, the concentration for half-maximal inhibition (IC50) in the experiment with L02 is 23.2 µM; with A549, 6.34 µM; in the experiment with SGC-7901, 5.49 µM; in the experiment with K562 it was 2.54 µM; in the experiment on PBMC, 44.1 µM; in the experiment with Bel-7402, 2.87 µM.

For the compound `C=C1C(=O)[C@@]23C(=O)OC[C@]4([C@@H](OC(C)=O)CCC(C)(C)[C@H]4C=O)[C@@H]2CC[C@@H]1[C@H]3OC(=O)CCCC(=O)Oc1ccc(-c2cc(=S)ss2)cc1`, the 50% inhibitory concentration (IC50) in the experiment on L02 was more than 50 µM; in the experiment on A549, 14.8 µM; with SGC-7901, 7.66 µM; in the experiment on K562, 3.27 µM; in the experiment with PBMC it was 30.7 µM; in the experiment on Bel-7402, 4.59 µM. In experiment [1], the outcome was Active.

Regarding `C=C1C(=O)[C@@]23C(=O)OC[C@]4(C(=O)CCC(C)(C)[C@H]4C=O)[C@@H]2CC[C@@H]1[C@H]3O`, the IC50 in the experiment on L02 was 29.7 µM; in the experiment with A549, 5.31 µM; in the experiment on SGC-7901, 19.5 µM; in the experiment with K562 it was 3.26 µM; in the experiment on PBMC it was more than 50 µM; in the experiment on Bel-7402, 4.67 µM.

As to `C=C1C(=O)[C@@]23C(=O)OC[C@]4(C(=O)CCC(C)(C)[C@H]4C=O)[C@@H]2CC[C@@H]1[C@H]3OC(=O)c1ccccc1C(=O)Oc1ccc(-c2cc(=S)ss2)cc1`, the IC50 with L02 was 26.2 µM; in the experiment on A549, 7.45 µM; in the experiment with SGC-7901, 5.93 µM; in the experiment with K562, 4.25 µM; with PBMC, 31.4 µM; in the experiment on Bel-7402 it was 3.26 µM. In addition, in experiment [1], the outcome was Active.

For `C=C1C(=O)[C@@]23C(=O)OC[C@]4([C@@H](OC(C)=O)CCC(C)(C)[C@H]4C=O)[C@@H]2CC[C@@H]1[C@H]3OC(=O)CCC(=O)Oc1ccc(-c2cc(=S)ss2)cc1`, the IC50 in the experiment on L02 is more than 50 µM; in the experiment with A549 it was 27.5 µM; in the experiment with SGC-7901, 17.9 µM; in the experiment on K562, 15.3 µM; with PBMC it was 25.9 µM; in the experiment with Bel-7402, 9.73 µM. Also, in experiment [1], the outcome was Active.

As to `C=C1C(=O)[C@]23[C@H](OC(=O)CCCC(=O)Oc4ccc(-c5cc(=S)ss5)cc4)[C@H]1CC[C@H]2[C@@]12CO[C@]3(O)[C@@H](O)[C@@H]1C(C)(C)CCC2=O`, the IC50 is 21 µM in the experiment on L02; 4.38 µM in the experiment on A549; 6.59 µM in the experiment on SGC-7901; 3.84 µM in the experiment with K562; 17.2 µM in the experiment on PBMC; 3.04 µM in the experiment on Bel-7402.

Consider `C=C1C(=O)[C@]23[C@H](OC(=O)CCCCC4CCSS4)[C@H]1CC[C@H]2[C@@]12CO[C@]3(O)[C@@H](O)[C@@H]1C(C)(C)CC[C@@H]2OC(C)=O` (stereo partly drawn), for which the IC50 with L02 came to 41.1 µM; with A549, 8.65 µM; in the experiment with SGC-7901, 6.02 µM; in the experiment with K562 it was 2.84 µM; in the experiment with PBMC, 28.8 µM; in the experiment on Bel-7402, 2.25 µM. The result in experiment [1] was Active.

In the case of `C=C1C(=O)[C@]23[C@H](OC(=O)CCC(=O)Oc4ccc(-c5cc(=S)ss5)cc4)[C@H]1CC[C@H]2[C@@]12CO[C@]3(O)[C@@H](O)[C@@H]1C(C)(C)CCC2=O`, the IC50 with L02 is more than 50 µM; in the experiment with A549 it was 9.78 µM; with SGC-7901, 12.5 µM; in the experiment on K562 it was 3.66 µM; in the experiment with PBMC, 29.6 µM; with Bel-7402, 3.52 µM.
